# Screening results: PubChem, several laboratories
# Shown are actives, neighbours in structure and some others; about 3.4% of the full set was active somewhere.
# MC4R antagonist: human MC4R antagonism in cAMP assay. 360,000 tested, 0.48% active. MC4R-expressing cells, MTII-stimulated cAMP, LANCE TR-FRET. inhibition, % at 6.5 µM;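 active means inhibition above its plate's cutoff, the mean of tested wells on that plate plus 3 SD, cut at about 29% in these data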;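 further: 0% = Melanotan II alone and 100% = Melanotan II plus saturating MCL0020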
# Target sequence (P32245 whole entry, looked up): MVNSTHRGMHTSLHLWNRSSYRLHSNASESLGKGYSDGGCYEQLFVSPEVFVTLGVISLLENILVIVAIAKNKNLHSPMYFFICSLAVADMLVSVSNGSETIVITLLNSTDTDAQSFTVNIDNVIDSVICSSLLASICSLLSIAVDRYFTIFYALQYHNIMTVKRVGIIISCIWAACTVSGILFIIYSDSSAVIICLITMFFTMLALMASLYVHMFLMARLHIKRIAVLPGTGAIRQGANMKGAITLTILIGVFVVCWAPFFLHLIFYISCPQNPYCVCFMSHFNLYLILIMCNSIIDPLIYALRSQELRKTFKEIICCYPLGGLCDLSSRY
#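 Material – human MC4R-expressing U2OS cells · Repeats – no replicates · Detection – TR-FRET with Eu-cAMP and labeled anti-cAMP, 671 nm · Times – compound 30 min, challenge 1 h, detection 1 h · Compound – single nominal compound dose of 6.5 µM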
# beta cell repl: induces beta-cell replication in MIN6 cells; 330,000 tested, 0.29% active; MIN6 cells proliferation, ATPlite luminescence, 48 h; cells starved in 0.2% serum; 100% = growth in 10% serum; proliferation, % at 10 µM; AID 2380;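 active means compounds whose signal lies at least 3.5 SD above the mean of all wells on their plate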;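 further: 0% = DMSO-treated cells in low-serum medium and 100% = 10% serum control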
# ANO1 activ: mouse TMEM16A channel activation, primary screen. AID 623877. HEK293 TMEM16A/YFP-H148Q/I152L, iodide quench fluorescence; hits give low values. B-score at 10 µM. 340,000 tested, 0.3% active. Q8BHY3;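 active means fluorescence-ratio B-score plate-corrected deviation score at least 3 library SD below zero, with starting fluorescence score within 5 deviations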;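 further: channel opened by trigger with iodide after compound preincubation; score built on the fluorescence ratio of max minus min over baseline; more negative score means more quench and so TMEM16A activation or potentiation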
# TMEM16A inh: inhibitors of mouse TMEM16A calcium-activated chloride channel; 310,000 tested, 1.2% active; HEK293 TMEM16A/YFP iodide influx fluorescence, ionomycin; normalized B-score (activity score, 25-100; higher = stronger inhibition) at 10 µM;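 active means ratio plate-corrected score three or more library SD toward inhibition, starting fluorescence score within five deviations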;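 further: score derived from kinetic fluorescence span divided by baseline fluorescence per well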
# MC4R ag barr: human MC4R agonism via beta-arrestin | P32245 | U2OS MC4R beta-arrestin complementation, luminescence; percent of melanotan II response, DMSO zero | activation, % at 8.9 µM | 360,000 tested, 0.98% active | AID 540308;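 active means activation above a per-plate cutoff, the mean activation of sample wells on that plate plus 3 SD, cut at about 8% in these data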
# m5-HT2A agonist: agonists of mouse serotonin 5-HT2A receptor (HTR2A); activation, % at 7.6 µM; 360,000 tested, 0.66% active; CHO-K1 mHTR2A beta-arrestin complementation, luminescence; percent of 30 µM serotonin response;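 active means activation above a run cutoff, the mean activation of all tested compounds plus 3 SD, cut at about 14% in these data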;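 further: 0% = plate median of compound wells and 100% = 30 µM serotonin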
# * = called active by the depositor; i = inactive; / = no result shown.
SMILES,MC4R antagonist,beta cell repl,ANO1 activ,TMEM16A inh,MC4R ag barr,m5-HT2A agonist
CC1=CC(=O)C(C(C)C)=CC1=NC(=O)c1ccc(C)cc1,51*,-6,i,i,0,-1
O=C(Nc1ccc(Cl)cc1)Nc1nnc(Cc2ccc([N+](=O)[O-])cc2)s1,12,-1,i,i,-3,-2
CCC(=O)Oc1ccc(C(CC)C(CC)c2ccc(OC(=O)CC)cc2)cc1 (stereo unspecified),5,-6,i,100*,-1,11
Cc1cccc(NC(=O)Nc2nnc([C@H]3C[C@H](O)[C@@H](CO)O3)s2)c1,-9,/,/,/,-1,5
CCCCNC(=O)C1(C)CCN1C(=O)c1ccc2c(c1)CCO2 (stereo unspecified),9,/,/,/,1,4
O=C(Nc1ccc(F)c(F)c1)c1ccc(-n2cncn2)c([N+](=O)[O-])c1,6,2,i,/,-1,-3
CN(CC(=O)Nc1ccc(F)c(F)c1F)C(=O)C1=NN(c2ccccc2)C(=O)CC1,-3,-1,i,/,-2,3
Cc1ccc(-n2ncc(-c3n[nH]c(=S)o3)c2N)cc1C,6,/,/,/,0,4
COc1ccc(C(C(=O)Nc2ccc(F)cc2)N2CCN(c3cccc(C(F)(F)F)n3)CC2)cc1 (stereo unspecified),/,/,/,/,/,-2
O=C(O)C(C(O)c1ccccc1)[n+]1ccccc1 (stereo unspecified),13,-1,-20*,i,0,8
COC(=O)c1ccc(CSc2nc3ccccc3o2)cc1,5,-3,i,25*,3,2
CCCN(CCC)Cc1c(C(=O)N/N=C/CCc2ccccc2)nnn1-c1nonc1N,9,-1,i,i,9.2*,6
CCc1ccc(CNC(=O)c2cc3c(C)nc4ccccc4c3o2)cc1,-1,-7,i,i,1,-9
COc1ccc(-c2cc(C(F)(F)F)nc(SCC(=O)N3CC(C)OC(C)C3)n2)cc1OC (stereo unspecified),13,/,-4.6*,/,-1,-3
COc1cc(S(=O)(=O)Nc2ccc(C)cc2)ccc1N=Cc1c(C)c(C#N)c(=O)n(C)c1O,-9,-1,-6*,i,-2,-2
CCN(CC(=O)NCc1ccc(F)cc1)C(=O)c1ccc(C(=O)c2ccccc2)cc1,1,1,i,i,-1,2
CN(C)c1ccc(C(=O)c2ccccc2C(=O)O)cc1[N+](=O)[O-],0,0,i,i,-2,8
COc1ccc(NS(=O)(=O)c2cccc(C(=O)N3CCC3)c2)cc1,0,-2,i,i,-4,-2
Oc1ccccc1C1=NCCNC(C(F)(F)C(F)F)=C1,-3,0,i,i,2,-7
Clc1ccc2[nH]c(-c3ccccc3)cc2c1,3,-1,i,25*,1,-1
O=C(Nc1ccccc1)c1ccc(NCc2ccco2)c(S(=O)(=O)N2CCOCC2)c1,11,-2,i,i,0,-6
COc1ccc(N=Cc2c(O)n(-c3ccc(OC)cc3)c(=O)c3ccccc23)cc1,-8,1,i,i,1,0
CCOC(=O)c1ccc(NC(=O)c2nc(S(=O)(=O)Cc3ccccc3)ncc2Cl)cc1,-1,-7,i,i,-5,-2
O=C(/C(N=Nc1cccc(C(F)(F)F)c1)=C(/O)c1cccs1)C(F)(F)F,6,-4,i,100*,0,1
CC1CC(C)(C)CC2(C1)NC(=O)N(CC(=O)Nc1ccc(N3CCCCC3)cc1)C2=O (stereo unspecified),-1,-2,i,i,-1,-2
SMILES,MC4R antagonist,beta cell repl,ANO1 activ,TMEM16A inh,MC4R ag barr,m5-HT2A agonist
CCOC(=O)c1c(NC(=O)/C=C\C(=O)O)sc(C)c1-c1ccccc1,5,-5,i,i,1,0
CCOC(=O)Cc1nn(Cc2nc(-c3ccc(C)cc3)cs2)c(=O)c2ccccc12,7,-2,i,25*,7,-3
CCOc1ccc(NC(=O)NCCCCc2ccccc2)cc1,-1,3,i,i,9.0*,-2
Cc1ccc(COCC(CC(C)C)N2CCN(C(=O)c3cccc(C(F)(F)F)c3)CCC2=O)cc1 (stereo unspecified),4,-6,-17*,i,-1,3
Cn1nc(N2CCN(S(=O)(=O)c3ccccc3)CC2)c(=O)n(C)c1=O,2,-3,-29*,/,-3,0
Cc1nc2ccccc2c2oc(C(=O)NCC3COc4ccccc4O3)cc12 (stereo unspecified),7,-7,i,25*,0,-2
C1C2CC3C1C3C2=NN=C1C2CC3C(C2)C13,5,/,/,/,-2,-2
COc1ccc(NS(=O)(=O)c2cccc(C(=O)NCc3ccccc3CN3CCCC3)c2)cc1,4,-5,i,/,0,-14
COc1cc(NC(=S)NC(=O)c2ccccc2F)ccc1NC(=O)c1ccco1,2,-2,i,i,9.1*,1
O=C1C=CC(=O)N1c1ccc(OC(F)F)cc1,37*,/,i,i,-2,5
Cc1cccc(NC(=S)N(Cc2ccc(Br)cc2)Cc2ccc(C(=O)O)cc2)c1,1,-3,i,i,-1,1
CCCCC(CC)C(=O)Oc1ccc(O)c(C(C)(C)C)c1 (stereo unspecified),-10,-6,i,25*,6,3
Cc1ccc(S(=O)(=O)N2CCC(=O)N(C(COCc3cccc(C)c3)Cc3ccccc3)CC2)cc1 (stereo unspecified),11,-8,-22*,i,2,-7
CCc1ccc(NC(=O)Cn2nc(C(F)(F)F)c3c2CCC3)cc1,-2,-3,i,i,9.2*,4
N#Cc1ccc(-c2ccc(OCC(=O)NCCc3ccccc3)cc2)cc1,2,3,i,i,9.1*,-5
O=C(CSc1ccc(-c2ccc(-n3cccn3)cc2)nn1)Nc1ccccc1F,2,-1,i,i,11*,-3
COc1cccc(CNc2nc3cc(-c4cnn(Cc5ccccc5)c4)sc3c(=O)n2C)c1,-12,/,/,/,-2,-2
Cc1nn(Cc2ccccc2Cl)c(C)c1NC(=O)c1ccn(C)n1,-1,0,i,i,3,3
O=C1C=CC(=O)N1c1ccccc1N1C(=O)C=CC1=O,37*,/,i,/,-4,7
